From ChEMBL document CHEMBL1687728, “Daptomycin versus Friulimicin B: in-depth profiling of Bacillus subtilis cell envelope stress responses” (2009)
The source made the active and inactive calls. The calls are words filed in the database; no cut-off is given here.

Tests used:
Bacillus subtilis [1] = assay: Induction of yrhH gene expression in Bacillus subtilis at 1 ug/ml by microarray analysis relative to untreated control; type: functional
How it was run: (§1)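 B. subtilis cells harvested 10 min after antibiotic addition. Pellets were snap-frozen in liquid nitrogen, then RNA was prepared for microarray hybridization. Fold induction is taken against untreated control cells.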

Bacillus subtilis [2] = assay: Induction of ycgRQ gene expression in Bacillus subtilis at 1 ug/ml by microarray analysis relative to untreated control; type: functional; how it was run: as §1
Bacillus subtilis [3] = assay: Induction of sigY gene expression in Bacillus subtilis by real-time RT-PCR; type: functional
How it was run: (§2)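 Transcript levels measured by one-step real-time RT-PCR with SYBR green detection. Fold change is given as mean ± standard deviation of two independent experiments.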

Bacillus subtilis [4] = assay: Induction of yppC gene expression in Bacillus subtilis at 1 ug/ml by microarray analysis relative to untreated control; type: functional; how it was run: as §1
Bacillus subtilis [5] = assay: Induction of yjbC-spx gene expression in Bacillus subtilis at 1 ug/ml by microarray analysis relative to untreated control; type: functional; how it was run: as §1
Bacillus subtilis [6] = assay: Induction of yqiG gene expression in Bacillus subtilis at 1 ug/ml by microarray analysis relative to untreated control; type: functional; how it was run: as §1
Bacillus subtilis [7] = assay: Induction of sigW gene expression in Bacillus subtilis by real-time RT-PCR; type: functional; how it was run: as §2
Bacillus subtilis [8] = assay: Induction of sigV-yrhM gene expression in Bacillus subtilis at 1 ug/ml by microarray analysis relative to untreated control; type: functional; how it was run: as §1
Bacillus subtilis [9] = assay: Induction of yqjL gene expression in Bacillus subtilis at 1 ug/ml by microarray analysis relative to untreated control; type: functional; how it was run: as §1
Bacillus subtilis [10] = assay: Induction of sigM-yhdLK gene expression in Bacillus subtilis at 1 ug/ml by microarray analysis relative to untreated control; type: functional; how it was run: as §1
Bacillus subtilis [11] = assay: Induction of sigM gene expression in Bacillus subtilis by real-time RT-PCR; type: functional; how it was run: as §2
Bacillus subtilis [12] = assay: Induction of ywaC gene expression in Bacillus subtilis at 1 ug/ml by microarray analysis relative to untreated control; type: functional; how it was run: as §1
Bacillus subtilis [13] = assay: Induction of ypuD gene expression in Bacillus subtilis at 1 ug/ml by microarray analysis relative to untreated control; type: functional; how it was run: as §1
Bacillus subtilis [14] = assay: Induction of yebC gene expression in Bacillus subtilis at 1 ug/ml by microarray analysis relative to untreated control; type: functional; how it was run: as §1
Bacillus subtilis [15] = assay: Induction of yjbQ gene expression in Bacillus subtilis at 1 ug/ml by microarray analysis relative to untreated control; type: functional; how it was run: as §1
Bacillus subtilis [16] = assay: Induction of yoxD gene expression in Bacillus subtilis at 1 ug/ml by microarray analysis relative to untreated control; type: functional; how it was run: as §1
Bacillus subtilis [17] = assay: Induction of ylaC gene expression in Bacillus subtilis by real-time RT-PCR; type: functional; how it was run: as §2
Bacillus subtilis [18] = assay: Induction of mreBH gene expression in Bacillus subtilis at 1 ug/ml by microarray analysis relative to untreated control; type: functional; how it was run: as §1
Bacillus subtilis [19] = assay: Induction of liaIH gene expression in Bacillus subtilis at 1 ug/ml by microarray analysis relative to untreated control; type: functional; how it was run: as §1
Bacillus subtilis [20] = assay: Induction of sms-yacKL gene expression in Bacillus subtilis at 1 ug/ml by microarray analysis relative to untreated control; type: functional; how it was run: as §1
Bacillus subtilis [21] = assay: Induction of gerAAABAC gene expression in Bacillus subtilis at 1 ug/ml by microarray analysis relative to untreated control; type: functional; how it was run: as §1
Bacillus subtilis [22] = assay: Induction of ypbG gene expression in Bacillus subtilis at 1 ug/ml by microarray analysis relative to untreated control; type: functional; how it was run: as §1
Bacillus subtilis [23] = assay: Induction of ybeF gene expression in Bacillus subtilis at 1 ug/ml by microarray analysis relative to untreated control; type: functional; how it was run: as §1
Bacillus subtilis [24] = assay: Induction of rodA gene expression in Bacillus subtilis at 1 ug/ml by microarray analysis relative to untreated control; type: functional; how it was run: as §1
Bacillus subtilis [25] = assay: Induction of bcrC gene expression in Bacillus subtilis at 1 ug/ml by microarray analysis relative to untreated control; type: functional; how it was run: as §1
Bacillus subtilis [26] = assay: Induction of yrhIJ gene expression in Bacillus subtilis at 1 ug/ml by microarray analysis relative to untreated control; type: functional; how it was run: as §1
Bacillus subtilis [27] = assay: Induction of yfnI gene expression in Bacillus subtilis at 1 ug/ml by microarray analysis relative to untreated control; type: functional; how it was run: as §1
Bacillus subtilis [28] = assay: Induction of ypuA gene expression in Bacillus subtilis at 1 ug/ml by microarray analysis relative to untreated control; type: functional; how it was run: as §1
Bacillus subtilis [29] = assay: Induction of sigV gene expression in Bacillus subtilis by real-time RT-PCR; type: functional; how it was run: as §2
Bacillus subtilis [30] = assay: Induction of pbpI gene expression in Bacillus subtilis at 1 ug/ml by microarray analysis relative to untreated control; type: functional; how it was run: as §1
Bacillus subtilis [31] = assay: Induction of liaH gene expression in Bacillus subtilis by real-time RT-PCR; type: functional; how it was run: as §2
Bacillus subtilis [32] = assay: Induction of ywnJ gene expression in Bacillus subtilis at 1 ug/ml by microarray analysis relative to untreated control; type: functional; how it was run: as §1
Bacillus subtilis [33] = assay: Induction of ydaH gene expression in Bacillus subtilis at 1 ug/ml by microarray analysis relative to untreated control; type: functional; how it was run: as §1
Bacillus subtilis [34] = assay: Induction of ylxW gene expression in Bacillus subtilis at 1 ug/ml by microarray analysis relative to untreated control; type: functional; how it was run: as §1
Bacillus subtilis [35] = assay: Induction of radC gene expression in Bacillus subtilis at 1 ug/ml by microarray analysis relative to untreated control; type: functional; how it was run: as §1
Bacillus subtilis [36] = assay: Induction of sigX gene expression in Bacillus subtilis by real-time RT-PCR; type: functional; how it was run: as §2
Bacillus subtilis [37] = assay: Induction of sigZ gene expression in Bacillus subtilis by real-time RT-PCR; type: functional; how it was run: as §2
Bacillus subtilis [38] = assay: Induction of ywtF gene expression in Bacillus subtilis at 1 ug/ml by microarray analysis relative to untreated control; type: functional; how it was run: as §1
Bacillus subtilis [39] = assay: Induction of promoter liaI in Bacillus subtilis at 0.5 to 2 ug/ml; type: functional, organism-based
How it was run: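 PliaI promoter activity read by β-galactosidase assay in strain BFS2470 (W168 liaI::pMUTIN). Antibiotic concentrations spanned 4 orders of magnitude.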

With `CC(C)CCCCCCC/C=C\CC(=O)N[C@@H](CC(N)=O)C(=O)N[C@@H]1C(=O)N2CCCC[C@@H]2C(=O)N[C@@H]([C@H](C)C(=O)O)C(=O)N[C@@H](CC(=O)O)C(=O)NCC(=O)N[C@@H](CC(=O)O)C(=O)NCC(=O)N[C@H]([C@H](C)N)C(=O)N[C@@H](C(C)C)C(=O)N2CCC[C@H]2C(=O)N[C@@H]1C` [FRIULIMICIN B] the “fold change (FC)” value (Bacillus subtilis [1]) was 8.5, the “fold change (FC)” value (Bacillus subtilis [2]) was 5.9 and the “fold change (FC)” value (Bacillus subtilis [3]) was 1.8. The “fold change (FC)” value (Bacillus subtilis [4]) was 4.1, the “fold change (FC)” value (Bacillus subtilis [5]) was 7.2 and the “fold change (FC)” value (Bacillus subtilis [6]) was 3.4. For the same molecule, the “fold change (FC)” value (Bacillus subtilis [7]) was 0.9, the “fold change (FC)” value (Bacillus subtilis [8]) was 5.1 and the “fold change (FC)” value (Bacillus subtilis [9]) was 8.9. For the same molecule, the “fold change (FC)” value (Bacillus subtilis [10]) was 7.4, the “fold change (FC)” value (Bacillus subtilis [11]) was 8.7 and the “fold change (FC)” value (Bacillus subtilis [12]) was 8.7. For the same molecule, the “fold change (FC)” value (Bacillus subtilis [13]) was 6.2, the “fold change (FC)” value (Bacillus subtilis [14]) was 4.1 and the “fold change (FC)” value (Bacillus subtilis [15]) was 3.4. For the same molecule, the “fold change (FC)” value (Bacillus subtilis [16]) was 3.7, the “fold change (FC)” value (Bacillus subtilis [17]) was 2.9 and the “fold change (FC)” value (Bacillus subtilis [18]) was 3.1. For the same molecule, the Activity (Bacillus subtilis [19]) was “inactive”, the “fold change (FC)” value (Bacillus subtilis [20]) was 7.1 and the Activity (Bacillus subtilis [21]) was “inactive”. For the same molecule, the “fold change (FC)” value (Bacillus subtilis [22]) was 6.4, the Activity (Bacillus subtilis [23]) was “inactive” and the “fold change (FC)” value (Bacillus subtilis [24]) was 3.8. The “fold change (FC)” value (Bacillus subtilis [25]) was 8.2, the “fold change (FC)” value (Bacillus subtilis [26]) was 5.7 and the “fold change (FC)” value (Bacillus subtilis [27]) was 4.7. The “fold change (FC)” value (Bacillus subtilis [28]) was 6.5, the “fold change (FC)” value (Bacillus subtilis [29]) was 7.4 and the “fold change (FC)” value (Bacillus subtilis [30]) was 3.8. The “fold change (FC)” value (Bacillus subtilis [31]) was 0.9, the “fold change (FC)” value (Bacillus subtilis [32]) was 4.1 and the “fold change (FC)” value (Bacillus subtilis [33]) was 9.1. The “fold change (FC)” value (Bacillus subtilis [34]) was 3.5, the “fold change (FC)” value (Bacillus subtilis [35]) was 6.9 and the “fold change (FC)” value (Bacillus subtilis [36]) was 0.8. For the same molecule, the “fold change (FC)” value (Bacillus subtilis [37]) was 1.2 and the “fold change (FC)” value (Bacillus subtilis [38]) was 3.9.
`CCCCCCCCCC(=O)N[C@@H](Cc1c[nH]c2ccccc12)C(=O)N[C@H](CC(N)=O)C(=O)N[C@@H](CC(=O)O)C(=O)N[C@@H]1C(=O)NCC(=O)N[C@@H](CCCN)C(=O)N[C@@H](CC(=O)O)C(=O)N[C@H](C)C(=O)N[C@@H](CC(=O)O)C(=O)NCC(=O)N[C@H](CO)C(=O)N[C@@H]([C@H](C)CC(=O)O)C(=O)N[C@@H](CC(=O)c2ccccc2N)C(=O)O[C@@H]1C` was tested, and the “fold change (FC)” value (Bacillus subtilis [1]) was 3.1, the Activity (Bacillus subtilis [2]) was “inactive” and the “fold change (FC)” value (Bacillus subtilis [3]) was 0.9. The Activity (Bacillus subtilis [4]) was “inactive”, the Activity (Bacillus subtilis [5]) was “inactive” and the Activity (Bacillus subtilis [6]) was “inactive”. For the same molecule, the “fold change (FC)” value (Bacillus subtilis [7]) was 1.4, the Activity (Bacillus subtilis [8]) was “inactive” and the “fold change (FC)” value (Bacillus subtilis [9]) was 3.3. The Activity (Bacillus subtilis [10]) was “inactive”, the “fold change (FC)” value (Bacillus subtilis [11]) was 2.4 and the “fold change (FC)” value (Bacillus subtilis [12]) was 4.5. For the same molecule, the Activity (Bacillus subtilis [13]) was “inactive”, the Activity (Bacillus subtilis [14]) was “inactive” and the Activity (Bacillus subtilis [15]) was “inactive”. The Activity (Bacillus subtilis [16]) was “inactive”, the “fold change (FC)” value (Bacillus subtilis [17]) was 1 and the “fold change (FC)” value (Bacillus subtilis [18]) was 3.9. The “fold change (FC)” value (Bacillus subtilis [19]) was 429, the Activity (Bacillus subtilis [20]) was “inactive” and the “fold change (FC)” value (Bacillus subtilis [21]) was 15. For the same molecule, the Activity (Bacillus subtilis [22]) was “inactive”, the “fold change (FC)” value (Bacillus subtilis [23]) was 4.6 and the Activity (Bacillus subtilis [24]) was “inactive”. The “fold change (FC)” value (Bacillus subtilis [25]) was 3.3, the Activity (Bacillus subtilis [39]) was “Active” and the Activity (Bacillus subtilis [26]) was “inactive”. The Activity (Bacillus subtilis [27]) was “inactive”, the Activity (Bacillus subtilis [28]) was “inactive” and the “fold change (FC)” value (Bacillus subtilis [29]) was 2.4. For the same molecule, the Activity (Bacillus subtilis [30]) was “inactive”, the “fold change (FC)” value (Bacillus subtilis [31]) was 1170 and the Activity (Bacillus subtilis [32]) was “inactive”. The “fold change (FC)” value (Bacillus subtilis [33]) was 3.3, the Activity (Bacillus subtilis [34]) was “inactive” and the Activity (Bacillus subtilis [35]) was “inactive”. The “fold change (FC)” value (Bacillus subtilis [36]) was 0.8, the “fold change (FC)” value (Bacillus subtilis [37]) was 1 and the Activity (Bacillus subtilis [38]) was “inactive”.
